Test results taken from ChEMBL document CHEMBL3272156, “(Vinylaryloxy)acetic acids. A new class of diuretic agents. 4. Various ((2-substituted and 2,2-disubstituted vinyl)aryloxy)acetic acids” (1976).

Legend:
Canis familiaris [1] = assay: Diuretic activity in mongrel dog anesthetized with sodium pentobarbital assessed as urine Na+ level at 25 mg/kg, iv measured after 15 to 45 mins post dose (reference value: 3 to 44 uequiv/min); format: functional, Canis lupus familiaris
Method in brief: (§1)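 Dogs given compound iv as the Na salt in water; clearance procedure per ref 1. Baseline is the mean of two 15-min clearance periods before dosing. Response is the mean of two consecutive 15-min periods of maximal Na+ excretion, usually 15–45 min after dosing. Values are from single representative experiments in a series of three or four dogs.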

Canis familiaris [2] = assay: Diuretic activity in mongrel dog anesthetized with sodium pentobarbital assessed as urine K+ level at 25 mg/kg, iv measured after 15 to 45 mins post dose (reference value: 10 to 44 uequiv/min); format: functional, Canis lupus familiaris; method in brief: as §1
Canis familiaris [3] = assay: Diuretic activity in mongrel dog anesthetized with sodium pentobarbital assessed as urine Cl- level at 25 mg/kg, iv measured after 15 to 45 mins post dose (reference value: 0 to 30 uequiv/min); format: functional, Canis lupus familiaris; method in brief: as §1
Canis familiaris [4] = assay: Diuretic activity in mongrel dog anesthetized with sodium pentobarbital assessed as urine volume at 25 mg/kg, iv measured after 15 to 45 mins post dose (reference value: 1 to 5 ml/min); format: functional, Canis lupus familiaris; method in brief: as §1
Canis familiaris [5] = assay: Diuretic activity in mongrel dog […] assessed as urine Na+ level per 6 hrs at 10 mg/kg, po as gelatin capsules (reference value: 2 equiv/6 hrs); format: functional, Canis lupus familiaris
Method in brief: (§2)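 Trained female mongrel dogs (8–10 kg) given 100 ml water the day before and fasted overnight. On test day they received 250 ml water orally, then 500 ml 1 h later. One hour after that, bladders were catheter-emptied and compound or placebo was given orally in gelatin capsules. Dogs were kept in metabolism cages, and spontaneous urine was pooled with catheter urine at 6 h. Volume and Na+, K+ and Cl− were measured; results are averages per dog group.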

Canis familiaris [6] = assay: Diuretic activity in mongrel dog […] assessed as urine K+ level per 6 hrs at 10 mg/kg, po as gelatin capsules (reference value: 1 equiv/6 hrs); format: functional, Canis lupus familiaris; method in brief: as §2
Canis familiaris [7] = assay: Diuretic activity in mongrel dog […] assessed as urine Cl- level per 6 hrs at 10 mg/kg, po as gelatin capsules (reference value: 2 equiv/6 hrs); format: functional, Canis lupus familiaris; method in brief: as §2
Canis familiaris [8] = assay: Diuretic activity in mongrel dog anesthetized with sodium pentobarbital assessed as urine Na+ level at 5 mg/kg, iv measured after 15 to 45 mins post dose (reference value: 3 to 44 uequiv/min); format: functional, Canis lupus familiaris; method in brief: as §1
Canis familiaris [9] = assay: Diuretic activity in mongrel dog anesthetized with sodium pentobarbital assessed as urine K+ level at 5 mg/kg, iv measured after 15 to 45 mins post dose (reference value: 10 to 44 uequiv/min); format: functional, Canis lupus familiaris; method in brief: as §1
Canis familiaris [10] = assay: Diuretic activity in mongrel dog anesthetized with sodium pentobarbital assessed as urine Cl- level at 5 mg/kg, iv measured after 15 to 45 mins post dose (reference value: 0 to 30 uequiv/min); format: functional, Canis lupus familiaris; method in brief: as §1
Canis familiaris [11] = assay: Diuretic activity in mongrel dog anesthetized with sodium pentobarbital assessed as urine volume at 5 mg/kg, iv measured after 15 to 45 mins post dose (reference value: 1 to 5 ml/min); format: functional, Canis lupus familiaris; method in brief: as §1
Canis familiaris [12] = assay: Diuretic activity in mongrel dog anesthetized with sodium pentobarbital assessed as urine Na+ level at 1 mg/kg, iv measured after 15 to 45 mins post dose (reference value: 3 to 44 uequiv/min); format: functional, Canis lupus familiaris; method in brief: as §1
Canis familiaris [13] = assay: Diuretic activity in mongrel dog anesthetized with sodium pentobarbital assessed as urine K+ level at 1 mg/kg, iv measured after 15 to 45 mins post dose (reference value: 10 to 44 uequiv/min); format: functional, Canis lupus familiaris; method in brief: as §1
Canis familiaris [14] = assay: Diuretic activity in mongrel dog anesthetized with sodium pentobarbital assessed as urine Cl- level at 1 mg/kg, iv measured after 15 to 45 mins post dose (reference value: 0 to 30 uequiv/min); format: functional, Canis lupus familiaris; method in brief: as §1
Canis familiaris [15] = assay: Diuretic activity in mongrel dog anesthetized with sodium pentobarbital assessed as urine volume at 1 mg/kg, iv measured after 15 to 45 mins post dose (reference value: 1 to 5 ml/min); format: functional, Canis lupus familiaris; method in brief: as §1
Canis familiaris [16] = assay: Diuretic activity in mongrel dog anesthetized with sodium pentobarbital assessed as urine Na+ level at 10 mg/kg, iv measured after 15 to 45 mins post dose (reference value: 3 to 44 uequiv/min); format: functional, Canis lupus familiaris; method in brief: as §1
Canis familiaris [17] = assay: Diuretic activity in mongrel dog anesthetized with sodium pentobarbital assessed as urine K+ level at 10 mg/kg, iv measured after 15 to 45 mins post dose (reference value: 10 to 44 uequiv/min); format: functional, Canis lupus familiaris; method in brief: as §1
Canis familiaris [18] = assay: Diuretic activity in mongrel dog anesthetized with sodium pentobarbital assessed as urine Cl- level at 10 mg/kg, iv measured after 15 to 45 mins post dose (reference value: 0 to 30 uequiv/min); format: functional, Canis lupus familiaris; method in brief: as §1
Canis familiaris [19] = assay: Diuretic activity in mongrel dog anesthetized with sodium pentobarbital assessed as urine volume at 10 mg/kg, iv measured after 15 to 45 mins post dose (reference value: 1 to 5 ml/min); format: functional, Canis lupus familiaris; method in brief: as §1
Canis familiaris [20] = assay: Diuretic activity in mongrel dog […] assessed as urine Na+ level per 6 hrs at 5 mg/kg, po as gelatin capsules (reference value: 2 equiv/6 hrs); format: functional, Canis lupus familiaris; method in brief: as §2
Canis familiaris [21] = assay: Diuretic activity in mongrel dog […] assessed as urine K+ level per 6 hrs at 5 mg/kg, po as gelatin capsules (reference value: 1 equiv/6 hrs); format: functional, Canis lupus familiaris; method in brief: as §2
Canis familiaris [22] = assay: Diuretic activity in mongrel dog […] assessed as urine Cl- level per 6 hrs at 5 mg/kg, po as gelatin capsules (reference value: 2 equiv/6 hrs); format: functional, Canis lupus familiaris; method in brief: as §2
Canis familiaris [23] = assay: Diuretic activity in mongrel dog […] assessed as urine Na+ level per 6 hrs at 1 mg/kg, po as gelatin capsules (reference value: 2 equiv/6 hrs); format: functional, Canis lupus familiaris; method in brief: as §2
Canis familiaris [24] = assay: Diuretic activity in mongrel dog […] assessed as urine K+ level per 6 hrs at 1 mg/kg, po as gelatin capsules (reference value: 1 equiv/6 hrs); format: functional, Canis lupus familiaris; method in brief: as §2
Canis familiaris [25] = assay: Diuretic activity in mongrel dog […] assessed as urine Cl- level per 6 hrs at 1 mg/kg, po as gelatin capsules (reference value: 2 equiv/6 hrs); format: functional, Canis lupus familiaris; method in brief: as §2
Canis familiaris [26] = assay: Diuretic activity in mongrel dog […] assessed as urine Na+ level per 6 hrs at 0.3 mg/kg, po as gelatin capsules (reference value: 2 equiv/6 hrs); format: functional, Canis lupus familiaris; method in brief: as §2
Canis familiaris [27] = assay: Diuretic activity in mongrel dog […] assessed as urine K+ level per 6 hrs at 0.3 mg/kg, po as gelatin capsules (reference value: 1 equiv/6 hrs); format: functional, Canis lupus familiaris; method in brief: as §2
Canis familiaris [28] = assay: Diuretic activity in mongrel dog assessed as urine Cl- level per 6 hrs at 0.3 mg/kg, po as gelatin capsules (reference value: 2 equiv/6 hrs)

Row | Compound | Activity (Canis familiaris [16]) [uEq/min] | Activity (Canis familiaris [17]) [uEq/min] | Activity (Canis familiaris [18]) [uEq/min] | Activity (Canis familiaris [19]) [mL/min] | other results
1 | CS(=O)(=O)C(=Cc1ccc(OCC(=O)O)c(Cl)c1Cl)S(C)(=O)=O | – | – | – | – | Activity (Canis familiaris [1]): 31 uEq/min; Activity (Canis familiaris [2]): 48 uEq/min; Activity (Canis familiaris [3]): 34 uEq/min; Activity (Canis familiaris [4]): 3 mL/min
2 | O=C(O)COc1ccc(/C=C(/C(=O)Oc2ccccc2)S(=O)(=O)Oc2ccccc2)c(Cl)c1Cl | – | – | – | – | Activity (Canis familiaris [5]): 6 equiv; Activity (Canis familiaris [6]): 2 equiv; Activity (Canis familiaris [7]): 6 equiv
3 | CCOC(=O)C(=Cc1ccc(OCC(=O)O)c(Cl)c1Cl)C(=O)OCC | – | – | – | – | Activity (Canis familiaris [8]): 313 uEq/min; Activity (Canis familiaris [9]): 113 uEq/min; Activity (Canis familiaris [10]): 261 uEq/min; Activity (Canis familiaris [11]): 4 mL/min; Activity (Canis familiaris [12]): 200 uEq/min; Activity (Canis familiaris [13]): 54 uEq/min; Activity (Canis familiaris [14]): 198 uEq/min; Activity (Canis familiaris [15]): 2 mL/min
4 | N#C/C=C/c1ccc(OCC(=O)O)c(Cl)c1Cl | 448 | 59 | 484 | 6 | Activity (Canis familiaris [20]): 12 equiv; Activity (Canis familiaris [21]): 4 equiv; Activity (Canis familiaris [22]): 17 equiv
5 | CC(=O)/C(=C/c1ccc(OCC(=O)O)c(Cl)c1Cl)S(=O)(=O)c1ccccc1 | 183 | 58 | 166 | 3 | –
6 | N#C/C(=C\c1ccc(OCC(=O)O)c(Cl)c1Cl)S(N)(=O)=O | – | – | – | – | Activity (Canis familiaris [5]): 6 equiv; Activity (Canis familiaris [6]): 4 equiv; Activity (Canis familiaris [7]): 6 equiv
7 | N#CC(C#N)=Cc1ccc(OCC(=O)O)cc1 | 64 | 10 | 45 | 2 | –
8 | CC(=C(C#N)C#N)c1ccc(OCC(=O)O)c(Cl)c1Cl | 123 | 38 | 125 | 2 | –
9 | N#CC(C#N)=Cc1ccc(OCC(=O)O)cc1Cl | 14 | 34 | 14 | 2 | –
10 | N#C/C(=C\c1ccc(OCC(=O)O)c(Cl)c1Cl)C(N)=O | 180 | 35 | 88 | 4 | –
11 | NC(=O)C(=Cc1ccc(OCC(=O)O)c(Cl)c1Cl)C(N)=O | 195 | 86 | 145 | 3 | –
12 | C=Cc1ccc(OCC(=O)O)c(Cl)c1Cl | 34 | 29 | 2 | 1 | –
13 | N#C/C(=C\c1ccc(OCC(=O)O)c(Cl)c1Cl)C(=O)O | 38 | 32 | 29 | 1 | –
14 | C=C(CC)C(=O)c1ccc(OCC(=O)O)c(Cl)c1Cl [ETHACRYNIC ACID] | – | – | – | – | Activity (Canis familiaris [23]): 21 equiv; Activity (Canis familiaris [24]): 5 equiv; Activity (Canis familiaris [25]): 26 equiv; Activity (Canis familiaris [26]): 8 equiv; Activity (Canis familiaris [27]): 2 equiv; Activity (Canis familiaris [28]): 10 equiv
15 | CCOC(=O)C(=Cc1ccc(OCC(=O)O)cc1)C(=O)OCC | – | – | – | – | Activity (Canis familiaris [1]): 44 uEq/min; Activity (Canis familiaris [2]): 45 uEq/min; Activity (Canis familiaris [3]): 20 uEq/min; Activity (Canis familiaris [4]): 1 mL/min
16 | N#CC(C#N)=Cc1ccc(OCC(=O)O)c(Cl)c1Cl | 736 | 100 | 665 | 5 | –
17 | CCOC(=O)/C(C#N)=C/c1ccc(OCC(=O)O)cc1 | 25 | 29 | 25 | 2 | Activity (Canis familiaris [1]): 79 uEq/min; Activity (Canis familiaris [2]): 43 uEq/min; Activity (Canis familiaris [3]): 16 uEq/min; Activity (Canis familiaris [4]): 1 mL/min
18 | O=C(O)COc1ccc(/C=C2\C(=O)C3CCN2CC3)c(Cl)c1Cl | 172 | 70 | 115 | 4 | –
